# According to ChEMBL document CHEMBL4814004, “Design and synthesis of quinoline-pyrimidine inspired hybrids as potential plasmodial inhibitors” (Eur J Med Chem, 2021):
# pIC50, pKd: −log10 of the molar value.
# Legend:
# [1] = test system: Plasmodium falciparum; experiment: Antiplasmodial activity against chloroquine-sensitive Plasmodium falciparum NF54 infected in erythrocytes assessed as reduction in parasite growth incubated for 48 hrs by lactate dehydrogenase assay; format: functional, organism-based; details: NF54, Erythrocyte
# Method in brief: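 P. falciparum NF54 cultured in supplemented RPMI-1640 at 37 °C under 5% CO₂/3% O₂/92% N₂. Rings synchronised with 5% D-sorbitol and set to 2% parasitaemia, 2% haematocrit. Serial dilutions added after a 24 h incubation, then a further 48 h incubation. Quinine as positive control. pLDH read-out with tetrazolium-phenazine ethosulphate, 40 min at 37 °C, A620. IC50 from log sigmoid dose-response curves, triplicate.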
# [2] = Binding affinity to recombinant Plasmodium falciparum HSP70-z expressed in Escherichia coli assessed as steady state affinity by SPR analysis
# Method in brief: (§1)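 MP-SPR at 25 °C in PBS-Tween 20 with 20 mM EDTA, pH 7.4. Analyte at 0, 1.25, 2.5, 5 and 10 nM, injected three times. Association 3 min, dissociation 10 min. Double-referenced, global 1:1 Langmuir fit.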
# [3] = test system: HEK293; experiment: Cytotoxicity against human HEK293 cells incubated for 48 hrs by MTT assay; format: cell-based; details: HEK293, 48 h
# Method in brief: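 HEK-293 monolayers grown in DMEM with 10% FBS and penicillin/streptomycin at 37 °C, 5% CO₂. Cells at 10 000/well exposed 48 h to serial dilutions with final DMSO under 1%. Camptothecin as positive control. MTT (5 mg/ml in PBS pH 7.3) added for 2 h, formazan dissolved in DMSO, read at A540 with 690 nm reference. IC50 from % viability, triplicate.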
# [4] = Binding affinity to recombinant Plasmodium falciparum HSP70-z expressed in Escherichia coli assessed as dissociation rate constant by SPR analysis; method in brief: as §1
# [5] = Selectivity index, ratio of IC50 for human HEK293 cells to IC50 for Plasmodium falciparum NF54; format: toxicity; details: read-out: Ratio IC50
# [6] = Binding affinity to recombinant Plasmodium falciparum HSP70-1 expressed in Escherichia coli assessed as dissociation rate constant by SPR analysis; method in brief: as §1
# [7] = Binding affinity to recombinant Plasmodium falciparum HSP70-1 expressed in Escherichia coli assessed as steady state affinity by SPR analysis; method in brief: as §1
structure (smiles),measurement,setting,value
COc1ccc(C(=O)/C=C/c2ccc(OC)c(OC)c2)c(O)c1,pIC50,[1],5.50
COc1ccc(/C=C/C(=O)c2ccc(O)cc2)c(O)c1,pIC50,[1],6.23
COc1ccc(-c2cc(-c3ccc(C)cc3)nc(NCCNc3ccnc4cc(Cl)ccc34)n2)cc1,pIC50,[1],5.37
COc1ccc(-c2cc(-c3ccc(C)cc3)nc(NCCCNc3ccnc4cc(Cl)ccc34)n2)cc1,pIC50,[1],5.57
Oc1ccc(-c2cc(-c3ccc(O)cc3)nc(NCCCCNc3ccnc4cc(Cl)ccc34)n2)cc1,pIC50,[1],6.49
same,pKd,[2],8.35
same,pIC50,[3],5.50
same,Dissociation rate constant (koff),[4],1.2 10^-1/s
same,selectivity ratio,[5],9.79
same,Dissociation rate constant (koff),[6],8.81 10^-2/s
same,pKd,[7],7.94
Cc1ccc(-c2cc(-c3ccc(Cl)cc3)nc(NCCCCNc3ccnc4cc(Cl)ccc34)n2)cc1,pIC50,[1],5.02
COc1ccc(-c2cc(-c3ccc(OC)c(OC)c3)nc(N3CCN(c4ccnc5cc(Cl)ccc45)CC3)n2)cc1,pIC50,[1],4.75
COc1ccc(-c2cc(-c3ccc(OC)cc3)nc(NCCCCNc3ccnc4cc(Cl)ccc34)n2)cc1,pIC50,[1],4.08
COc1ccc(-c2cc(-c3ccc(C)cc3)nc(N3CCN(c4ccnc5cc(Cl)ccc45)CC3)n2)cc1,pIC50,[1],5.58
COc1ccc(-c2cc(-c3ccc(OC)c(OC)c3)nc(N3CCN(c4ccnc5cc(Cl)ccc45)CC3)n2)cc1OC,pIC50,[1],5.21
same,pKd,[2],5.69
same,Dissociation rate constant (koff),[4],7.48 10^-2/s
same,Dissociation rate constant (koff),[6],7 10^-2/s
same,pKd,[7],7.58
Cc1ccc(-c2cc(-c3ccc(Cl)cc3)nc(N3CCN(c4ccnc5cc(Cl)ccc45)CC3)n2)cc1,pIC50,[1],4.88
Clc1ccc2c(N3CCN(c4nc(-c5ccccc5)cc(-c5ccccc5)n4)CC3)ccnc2c1,pIC50,[1],5.12
Oc1ccc(-c2cc(-c3ccc(O)c(O)c3)nc(NCCCCNc3ccnc4cc(Cl)ccc34)n2)cc1,pIC50,[1],5.79
same,pKd,[2],5.32
same,Dissociation rate constant (koff),[4],9.06 10^-2/s
same,Dissociation rate constant (koff),[6],7.84 10^-2/s
same,pKd,[7],6.55
COc1ccc(-c2cc(-c3ccc(OC)c(OC)c3)nc(NCCCCNc3ccnc4cc(Cl)ccc34)n2)cc1,pIC50,[1],5.58
Oc1ccc(-c2cc(-c3ccc(O)c(O)c3)nc(N3CCN(c4ccnc5cc(Cl)ccc45)CC3)n2)cc1,pIC50,[1],5.58
COc1ccc(-c2cc(-c3ccc(OC)cc3)nc(N3CCN(c4ccnc5cc(Cl)ccc45)CC3)n2)cc1,pIC50,[1],5.11
same,pKd,[2],4.86
same,Dissociation rate constant (koff),[4],8.24 10^-2/s
same,Dissociation rate constant (koff),[6],1.32 10^-2/s
same,pKd,[7],8.66
CC[C@@]1(O)C(=O)OCc2c1cc1n(c2=O)Cc2cc3ccccc3nc2-1 [CAMPTOTHECIN],selectivity ratio,[5],0.01
CCN(CC)CCCC(C)Nc1ccnc2cc(Cl)ccc12 (centres undefined) [CHLOROQUINE],pIC50,[3],3.99
C=C[C@H]1CN2CC[C@H]1C[C@H]2[C@H](O)c1ccnc2ccc(OC)cc12 [QUININE],pIC50,[1],6.97
same,pIC50,[3],3.87
same,selectivity ratio,[5],1240
